Source: ChEMBL document CHEMBL5678817, “FTBMT, a Novel and Selective GPR52 Agonist, Demonstrates Antipsychotic-Like and Procognitive Effects in Rodents, Revealing a Potential Therapeutic Agent for Schizophrenia” (J Pharmacol Exp Ther, 2017)
The source made the active and inactive calls. No cut-off for these calls is given here.

Assays:
[1] = target: Androgen receptor (Homo sapiens) (UniProt P10275); assay: Inhibition of Androgen receptor (unknown origin) at 10 uM relative to control
Summary of the method: (§1)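 Single-point screen at 10 μM across receptor, ion channel and enzyme binding or activity assays. Expressed as percent inhibition versus control; negative values denote stimulation.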

[2] = target: Serotonin 2 (5-HT2) receptor (Homo sapiens) (UniProt P41595+P28223+P28335); assay: Inhibition of Serotonin 5-HT2 receptor (unknown origin) at 10 uM relative to control; format: protein assay
Summary of the method: (§2)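 Part of a 98-target external biochemical selectivity panel that used radioligand/receptor binding-type assays. Compound tested once at 10 µM. Results are reported as % inhibition versus control; negative values mean stimulation of receptor activity.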

[3] = target: Glucocorticoid receptor (Homo sapiens) (UniProt P04150); assay: Inhibition of Glucocorticoid receptor (unknown origin) at 10 uM relative to control; summary of the method: as §2
[4] = target: T1, G protein-coupled receptor 52 (Rattus norvegicus) (UniProt A0A8I5ZQK1); assay: Agonist activity at rat GPR52 expressed in CHO cells assessed as increase in intracellular cAMP level upto 10 uM incubated for 30 mins by Alphascreen assay; format: cell-based
Summary of the method: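 CHO cells stably expressing human, mouse or rat GPR52, plus naïve CHO cells, at 10,000 cells/well. Stimulated in cAMP assay buffer for 30 min at 37 °C. Intracellular cAMP read by AlphaScreen.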

Mus musculus [5] = assay: Antipsychotic activity in C57BL/6N mouse assessed as increase in c-fos positive cells in entorhinal cortex at 30 mg/kg, po measured for 2 hrs by immunohistochemistry analysis; format: functional, organism-based
[6] = target: Insulin receptor (Homo sapiens) (UniProt P06213); assay: Inhibition of Insulin receptor (unknown origin) at 10 uM relative to control; summary of the method: as §2
[7] = target: Sodium-dependent noradrenaline transporter (Homo sapiens) (UniProt P23975); assay: Inhibition of Norepinephrine transporter (unknown origin) at 10 uM relative to control; summary of the method: as §2
Homo sapiens [8] = organism: Homo sapiens; assay: Inhibition of Imidazoline I2 receptor (unknown origin) at 10 uM relative to control; summary of the method: as §2
Homo sapiens [9] = organism: Homo sapiens; assay: Inhibition of Sodium channel Site 2 (unknown origin) at 10 uM relative to control
Summary of the method: (§3)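 Binding and enzyme panel run by an outside contractor against receptors, ion channels and enzymes. Each assay used a single 10 μM test concentration, and results are expressed as percent inhibition. A negative value means stimulation of receptor activity or activation of enzyme activity.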

[10] = target: Adenosine receptor A1 (Homo sapiens) (UniProt P30542); assay: Inhibition of Adenosine A1 receptor (unknown origin) at 10 uM relative to control; summary of the method: as §1
Homo sapiens [11] = organism: Homo sapiens; assay: Inhibition of Glutamate kainate receptor (unknown origin) at 10 uM relative to control; summary of the method: as §2
[12] = target: Substance-P receptor (Homo sapiens) (UniProt P25103); assay: Inhibition of Tachykinin NK1 receptor (unknown origin) at 10 uM relative to control; summary of the method: as §3
[13] = target: T1, G protein-coupled receptor 52 (Rattus norvegicus); assay: Agonist activity at GPR52 in rat Striatal neuron assessed as increase in Egr-2 mRNA expression by RT-PCR analysis; format: cell-based; conditions: filed as agonist
Summary of the method: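 Rat primary striatal neurons (E18–19), used at DIV 13–16. Treated in HBSS with 5 mM HEPES pH 7.5 and 0.5% fatty-acid-free BSA for 15 or 60 min at 37 °C. Cells were homogenized in RLT buffer and IEG mRNA was quantified by qPCR using absolute or ΔΔCt relative quantification.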

[14] = target: B1 bradykinin receptor (Homo sapiens) (UniProt P46663); assay: Inhibition of Bradykinin B1 receptor (unknown origin) at 10 uM relative to control; summary of the method: as §1
[15] = target: Progesterone receptor (Homo sapiens) (UniProt P06401); assay: Inhibition of Progesterone receptor (unknown origin) at 10 uM relative to control; summary of the method: as §2
Homo sapiens [16] = organism: Homo sapiens; assay: Inhibition of Calcium channel N-type (unknown origin) at 10 uM relative to control; summary of the method: as §1
[17] = target: Glutamate [NMDA] receptor (Homo sapiens) (UniProt Q05586+Q12879+Q13224+O15399+O60391+Q14957+Q8TCU5); assay: Inhibition of Glutamate NMDA receptor (unknown origin) at 10 uM in presence of glycine relative to control; format: protein-complex assay; summary of the method: as §2
[18] = target: Voltage-gated L-type calcium channel (Homo sapiens, UniProt O60840+Q01668+Q13698+Q13936); assay: Inhibition of Calcium channel L-type (unknown origin) at 10 uM in presence of dihydropyridine relative to control; format: protein assay; conditions: probe dihydropyridine; summary of the method: as §1
[19] = target: Estrogen receptor (Homo sapiens) (UniProt P03372); assay: Inhibition of Estrogen ERalpha receptor (unknown origin) at 10 uM relative to control; summary of the method: as §2
Homo sapiens [20] = organism: Homo sapiens; assay: Inhibition of EGF receptor (unknown origin) at 10 uM relative to control
Summary of the method: (§4)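 Enzyme activity assays from the same 98-target biochemical panel. Single test concentration of 10 µM. Read-out is % inhibition of enzyme activity relative to control; negative percentages indicate activation of the enzyme.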

[21] = target: Matrilysin (Homo sapiens) (UniProt P09237); assay: Inhibition of MMP7 (unknown origin) at 10 uM relative to control; summary of the method: as §4
Mus musculus [22] = assay: Antipsychotic activity in C57BL/6N mouse assessed as increase in Arc mRNA expression at 3 to 100 mg/kg, po measured for 1 hr by qPCR analysis; format: functional, organism-based; conditions: dose 3-100 mg/kg
Summary of the method: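 Mice dosed orally at 3–100 mg/kg or vehicle. Tissues taken 1 h post-dose, NAc shell and striatum dissected, frozen on dry ice. IEG mRNA quantified by qPCR (absolute or ΔΔCt); n = 5–6; mean ± SEM.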

[23] = target: Protein kinase C (PKC) (Homo sapiens) (UniProt O94806+P41743+P17252+P05129+Q05655+P05771+Q05513+Q02156+P24723+Q15139+Q04759); assay: Inhibition of Protein kinase C (unknown origin) at 10 uM relative to control; format: protein assay; summary of the method: as §4
[24] = target: B2 bradykinin receptor (Homo sapiens) (UniProt P30411); assay: Inhibition of Bradykinin B2 receptor (unknown origin) at 10 uM relative to control; summary of the method: as §1
[25] = target: GABA-A receptor; anion channel (Homo sapiens) (UniProt P14867+P47870+P18507+P28472+P48169+Q99928+Q9UN88+P34903+O00591+O14764+Q8N1C3+P18505+P78334+P47869+P31644+Q16445); assay: Inhibition of GABAA receptor (unknown origin) at 10 uM in presence of flunitrazepam relative to control; format: protein-complex assay; summary of the method: as §2
[26] = target: Interstitial collagenase (Homo sapiens) (UniProt P03956); assay: Inhibition of MMP1 (unknown origin) at 10 uM relative to control; summary of the method: as §4
[27] = target: Muscarinic acetylcholine receptor M1 (Homo sapiens) (UniProt P11229); assay: Inhibition of Muscarinic M1 receptor (unknown origin) at 10 uM relative to control; summary of the method: as §2
[28] = target: T1, G protein-coupled receptor 52 (Rattus norvegicus); assay: Agonist activity at GPR52 in rat Striatal neuron assessed as increase in NMDA-stimulated GABA release […] followed by NMDA-stimulation and measured after 20 mins by scintillation counter analysis; format: cell-based; conditions: filed as agonist, time 60.0 min
[29] = target: Muscarinic acetylcholine receptor M2 (Homo sapiens) (UniProt P08172); assay: Inhibition of Muscarinic M2 receptor (unknown origin) at 10 uM relative to control; summary of the method: as §2

T1 sequence (A0A8I5ZQK1 as listed by the source): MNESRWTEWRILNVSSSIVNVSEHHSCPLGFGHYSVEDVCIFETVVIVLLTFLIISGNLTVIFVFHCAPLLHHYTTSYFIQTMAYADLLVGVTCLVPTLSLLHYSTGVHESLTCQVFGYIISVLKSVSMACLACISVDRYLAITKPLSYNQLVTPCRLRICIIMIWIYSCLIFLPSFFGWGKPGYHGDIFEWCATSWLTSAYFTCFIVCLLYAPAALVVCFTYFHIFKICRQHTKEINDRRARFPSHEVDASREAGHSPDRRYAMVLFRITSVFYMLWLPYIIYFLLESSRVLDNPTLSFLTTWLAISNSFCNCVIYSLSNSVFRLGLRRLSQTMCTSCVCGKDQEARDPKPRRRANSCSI
Chain of Glucocorticoid receptor (Homo sapiens) (P04150 whole entry): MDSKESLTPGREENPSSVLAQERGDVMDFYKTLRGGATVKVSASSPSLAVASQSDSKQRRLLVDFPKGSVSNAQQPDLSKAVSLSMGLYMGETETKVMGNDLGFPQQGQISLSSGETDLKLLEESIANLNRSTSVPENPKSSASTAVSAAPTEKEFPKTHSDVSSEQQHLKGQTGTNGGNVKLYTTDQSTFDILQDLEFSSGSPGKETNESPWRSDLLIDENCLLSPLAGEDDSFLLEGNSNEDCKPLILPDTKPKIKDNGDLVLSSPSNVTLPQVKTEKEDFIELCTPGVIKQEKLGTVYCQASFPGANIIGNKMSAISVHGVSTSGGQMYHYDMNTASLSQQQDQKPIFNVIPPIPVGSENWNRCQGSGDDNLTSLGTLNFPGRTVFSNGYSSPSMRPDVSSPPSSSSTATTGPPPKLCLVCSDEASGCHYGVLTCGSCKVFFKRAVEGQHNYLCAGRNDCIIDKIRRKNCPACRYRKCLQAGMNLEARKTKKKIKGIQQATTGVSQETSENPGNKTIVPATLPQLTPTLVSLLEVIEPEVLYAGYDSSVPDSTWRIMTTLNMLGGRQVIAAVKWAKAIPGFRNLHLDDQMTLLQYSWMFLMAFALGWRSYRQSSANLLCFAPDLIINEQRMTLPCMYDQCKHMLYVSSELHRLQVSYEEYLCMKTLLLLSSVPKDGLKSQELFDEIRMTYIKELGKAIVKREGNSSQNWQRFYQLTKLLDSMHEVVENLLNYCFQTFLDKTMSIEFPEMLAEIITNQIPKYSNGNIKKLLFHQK
Chain of Sodium-dependent noradrenaline transporter (Homo sapiens) (P23975 whole entry): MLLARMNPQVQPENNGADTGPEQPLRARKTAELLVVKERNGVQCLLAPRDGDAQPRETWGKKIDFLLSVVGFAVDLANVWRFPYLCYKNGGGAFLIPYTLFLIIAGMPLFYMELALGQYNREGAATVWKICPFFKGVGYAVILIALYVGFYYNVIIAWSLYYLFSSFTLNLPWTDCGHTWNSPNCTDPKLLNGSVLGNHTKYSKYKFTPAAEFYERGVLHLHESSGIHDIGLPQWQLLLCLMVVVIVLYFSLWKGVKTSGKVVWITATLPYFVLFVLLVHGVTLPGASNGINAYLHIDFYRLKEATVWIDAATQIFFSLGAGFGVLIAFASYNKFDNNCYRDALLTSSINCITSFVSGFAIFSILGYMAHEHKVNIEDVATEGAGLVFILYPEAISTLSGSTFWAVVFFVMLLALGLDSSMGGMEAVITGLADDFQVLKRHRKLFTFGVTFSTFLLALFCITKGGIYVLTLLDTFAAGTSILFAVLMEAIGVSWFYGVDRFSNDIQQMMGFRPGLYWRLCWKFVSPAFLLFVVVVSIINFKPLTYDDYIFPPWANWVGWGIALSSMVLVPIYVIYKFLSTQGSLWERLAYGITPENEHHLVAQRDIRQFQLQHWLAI
Chain of Androgen receptor (Homo sapiens) (P10275 whole entry): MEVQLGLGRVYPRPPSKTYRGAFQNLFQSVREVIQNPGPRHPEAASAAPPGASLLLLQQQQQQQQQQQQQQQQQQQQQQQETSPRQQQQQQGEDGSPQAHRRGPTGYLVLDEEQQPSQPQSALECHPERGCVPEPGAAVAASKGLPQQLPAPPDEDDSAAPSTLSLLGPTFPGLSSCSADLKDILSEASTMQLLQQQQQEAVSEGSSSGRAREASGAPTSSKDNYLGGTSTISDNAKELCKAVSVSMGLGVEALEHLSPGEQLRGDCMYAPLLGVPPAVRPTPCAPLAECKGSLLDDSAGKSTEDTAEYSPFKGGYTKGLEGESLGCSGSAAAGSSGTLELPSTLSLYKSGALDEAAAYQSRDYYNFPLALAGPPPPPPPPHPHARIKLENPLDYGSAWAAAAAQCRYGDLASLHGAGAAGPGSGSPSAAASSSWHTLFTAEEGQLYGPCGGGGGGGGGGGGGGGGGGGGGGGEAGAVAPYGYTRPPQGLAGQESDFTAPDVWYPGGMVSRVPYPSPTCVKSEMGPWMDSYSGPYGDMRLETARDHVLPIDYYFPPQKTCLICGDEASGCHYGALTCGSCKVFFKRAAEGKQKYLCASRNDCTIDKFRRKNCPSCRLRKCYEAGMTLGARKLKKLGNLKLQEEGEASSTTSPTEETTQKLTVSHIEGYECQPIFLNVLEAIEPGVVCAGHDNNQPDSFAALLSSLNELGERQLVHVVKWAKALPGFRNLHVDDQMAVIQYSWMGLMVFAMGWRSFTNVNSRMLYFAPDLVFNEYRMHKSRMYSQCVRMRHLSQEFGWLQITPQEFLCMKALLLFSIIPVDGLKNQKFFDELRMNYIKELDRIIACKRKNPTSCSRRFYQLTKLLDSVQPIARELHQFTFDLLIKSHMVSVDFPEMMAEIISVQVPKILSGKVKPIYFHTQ
Chain of Serotonin 2 (5-HT2) receptor (Homo sapiens) (P28223 whole entry, looked up): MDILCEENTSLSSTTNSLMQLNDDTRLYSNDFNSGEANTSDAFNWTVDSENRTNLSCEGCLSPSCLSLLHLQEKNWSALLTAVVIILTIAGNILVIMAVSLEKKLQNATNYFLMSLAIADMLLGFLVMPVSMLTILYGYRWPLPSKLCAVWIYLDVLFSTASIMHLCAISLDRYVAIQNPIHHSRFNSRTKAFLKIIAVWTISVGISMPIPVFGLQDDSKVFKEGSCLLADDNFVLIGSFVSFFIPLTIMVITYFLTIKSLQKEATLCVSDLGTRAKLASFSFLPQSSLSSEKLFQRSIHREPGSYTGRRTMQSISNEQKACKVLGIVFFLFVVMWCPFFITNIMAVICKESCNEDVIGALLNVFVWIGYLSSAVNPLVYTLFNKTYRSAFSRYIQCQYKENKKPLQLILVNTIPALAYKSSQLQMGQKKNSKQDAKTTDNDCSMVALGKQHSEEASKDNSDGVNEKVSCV
Chain of Serotonin 2 (5-HT2) receptor (Homo sapiens) (P28335 whole entry, looked up): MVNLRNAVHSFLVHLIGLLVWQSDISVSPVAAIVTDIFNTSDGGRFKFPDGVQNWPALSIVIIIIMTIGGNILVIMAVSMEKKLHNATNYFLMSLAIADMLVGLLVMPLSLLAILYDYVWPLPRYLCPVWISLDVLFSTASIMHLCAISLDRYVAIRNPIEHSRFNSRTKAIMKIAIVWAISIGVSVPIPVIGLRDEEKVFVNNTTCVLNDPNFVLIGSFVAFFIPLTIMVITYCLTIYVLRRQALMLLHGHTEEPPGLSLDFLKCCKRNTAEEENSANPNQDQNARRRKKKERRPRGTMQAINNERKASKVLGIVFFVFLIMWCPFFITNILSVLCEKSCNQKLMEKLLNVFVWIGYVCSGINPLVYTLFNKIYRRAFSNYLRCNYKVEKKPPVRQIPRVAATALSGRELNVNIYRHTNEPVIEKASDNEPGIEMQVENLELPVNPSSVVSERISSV
Chain of Serotonin 2 (5-HT2) receptor (Homo sapiens) (P41595 whole entry, looked up): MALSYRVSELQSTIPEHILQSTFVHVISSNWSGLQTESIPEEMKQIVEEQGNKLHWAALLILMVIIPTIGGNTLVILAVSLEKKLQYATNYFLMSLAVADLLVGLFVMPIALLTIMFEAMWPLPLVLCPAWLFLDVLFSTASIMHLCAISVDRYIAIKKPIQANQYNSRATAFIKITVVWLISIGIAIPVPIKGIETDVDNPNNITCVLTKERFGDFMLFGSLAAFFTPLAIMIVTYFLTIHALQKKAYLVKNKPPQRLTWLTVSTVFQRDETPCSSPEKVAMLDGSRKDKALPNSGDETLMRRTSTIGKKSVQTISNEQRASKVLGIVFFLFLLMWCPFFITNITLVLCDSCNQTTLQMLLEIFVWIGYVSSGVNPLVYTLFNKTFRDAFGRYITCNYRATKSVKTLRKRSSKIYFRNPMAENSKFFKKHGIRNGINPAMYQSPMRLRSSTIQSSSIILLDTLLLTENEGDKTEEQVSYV
Chain of Progesterone receptor (Homo sapiens) (P06401 whole entry): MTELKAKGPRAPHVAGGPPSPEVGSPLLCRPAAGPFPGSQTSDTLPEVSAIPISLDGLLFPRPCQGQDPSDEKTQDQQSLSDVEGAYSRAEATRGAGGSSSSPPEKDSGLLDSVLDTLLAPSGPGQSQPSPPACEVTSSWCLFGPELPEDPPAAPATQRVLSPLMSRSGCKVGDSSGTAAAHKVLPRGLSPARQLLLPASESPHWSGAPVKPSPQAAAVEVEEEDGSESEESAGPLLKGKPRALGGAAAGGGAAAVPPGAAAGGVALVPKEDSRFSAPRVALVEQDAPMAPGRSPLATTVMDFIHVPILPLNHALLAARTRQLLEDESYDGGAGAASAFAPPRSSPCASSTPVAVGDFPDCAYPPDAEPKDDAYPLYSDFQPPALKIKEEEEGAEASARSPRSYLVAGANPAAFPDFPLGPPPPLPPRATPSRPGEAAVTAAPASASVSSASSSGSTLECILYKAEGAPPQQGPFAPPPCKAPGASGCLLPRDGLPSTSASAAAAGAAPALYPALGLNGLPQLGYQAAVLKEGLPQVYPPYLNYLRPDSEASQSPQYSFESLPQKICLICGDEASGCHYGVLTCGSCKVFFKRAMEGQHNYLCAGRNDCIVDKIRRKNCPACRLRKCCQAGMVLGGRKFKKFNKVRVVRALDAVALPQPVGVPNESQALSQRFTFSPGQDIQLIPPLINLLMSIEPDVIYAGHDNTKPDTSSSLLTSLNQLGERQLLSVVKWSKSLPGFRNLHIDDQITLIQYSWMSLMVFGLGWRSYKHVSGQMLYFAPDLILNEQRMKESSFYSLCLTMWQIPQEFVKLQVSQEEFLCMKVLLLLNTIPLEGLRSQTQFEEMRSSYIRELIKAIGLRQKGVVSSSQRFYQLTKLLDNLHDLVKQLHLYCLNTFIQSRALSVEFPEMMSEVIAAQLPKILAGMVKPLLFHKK

`Cc1cc(-n2nc(Cc3cc(F)cc(C(F)(F)F)c3)nc2C)ccc1C(N)=O` [TP-024] showed an inhibition [1] of 5%, an inhibition [2] of 14% and an inhibition [3] of 12%. For the same compound, the Activity [4] was “inactive”, the Activity (Mus musculus [5]) was “Active” and the inhibition [6] was -9%. The inhibition [7] was 10%, the inhibition (Homo sapiens [8]) was 6% and the inhibition (Homo sapiens [9]) was 1%. It also gave an inhibition [10] of 33%, an inhibition (Homo sapiens [11]) of 2% and an inhibition [12] of 4%. The Activity [13] was “Active”, the inhibition [14] was -5% and the inhibition [15] was 4%. The inhibition (Homo sapiens [16]) was -9%, the inhibition [17] was 3% and the inhibition at 10 µM [18] was -2%. It also gave an inhibition [19] of -9%, an inhibition (Homo sapiens [20]) of -1% and an inhibition [21] of 0%. For the same compound, the Activity (Mus musculus [22]) was “Active”, the inhibition [23] was -5% and the inhibition [24] was 16%. For the same compound, the inhibition [25] was 6%, the inhibition [26] was -3% and the inhibition [27] was 4%. The Activity [28] was “Active” and the inhibition [29] was -6%.
